From ChEMBL document CHEMBL1914320, “C4-alkylthiols with activity against Moraxella catarrhalis and Mycobacterium tuberculosis” (Bioorg Med Chem, 2011)
Converted amounts (≈) assume the structure as drawn. The source made the active and inactive calls. No cut-off for these calls is given here.

Columns and labels:
Moraxella catarrhalis [1] = experiment: Antibacterial activity against beta-lactamase producing Moraxella catarrhalis isolate 1 at 10 ug/disc after overnight incubation by disc diffusion assay; type: functional
Procedure, shortened: (§1)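 Isolates were held at −80 °C. Five colonies were suspended in Mueller-Hinton broth to a 0.5 McFarland density and swabbed onto MH agar. Discs carried 10 μg compound, applied in methanol and dried at room temperature. Plates were incubated overnight at 37 °C, and the zone of inhibition was measured in mm from the disc edge. Controls were methanol-only and penicillin discs. Run blinded, in triplicate.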

Moraxella catarrhalis [2] = experiment: Antibacterial activity against beta-lactamase producing Moraxella catarrhalis isolate 2 at 10 ug/disc after overnight incubation by disc diffusion assay; type: functional; conditions: for zone of inhibition at 10 µg/disc: read-out: IZ; procedure, shortened: as §1
Moraxella catarrhalis [3] = experiment: Antibacterial activity against beta-lactamase producing Moraxella catarrhalis isolate 3 at 10 ug/disc after overnight incubation by disc diffusion assay; type: functional; procedure, shortened: as §1
Moraxella catarrhalis [4] = experiment: Antibacterial activity against beta-lactamase producing Moraxella catarrhalis isolate 4 at 10 ug/disc after overnight incubation by disc diffusion assay; type: functional; conditions: for zone of inhibition at 10 µg/disc: read-out: IZ; procedure, shortened: as §1
Moraxella catarrhalis [5] = experiment: Antibacterial activity against beta-lactamase producing Moraxella catarrhalis isolate 5 at 10 ug/disc after overnight incubation by disc diffusion assay; type: functional; conditions: for zone of inhibition at 10 µg/disc: read-out: IZ; procedure, shortened: as §1
Moraxella catarrhalis [6] = experiment: Antibacterial activity against beta-lactamase producing Moraxella catarrhalis isolate 1 after 48 hrs incubation by microdilution broth method; type: functional; conditions: isolate 1, 48 h
Procedure, shortened: (§2)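 Broth microdilution followed CLSI guidelines. Compound was dissolved in 95% ethanol, diluted at least 10-fold into Mueller-Hinton broth, then serially two-fold diluted from 500 to 15.6 μg/mL. Actively growing culture was added at 5 × 10^5 cells/mL. Plates ran 48 h at 37 °C, scored for visible growth at 24 and 48 h. MIC was the lowest concentration without growth. For MBC, 10 μL from each clear well was plated on MH agar. Controls were ethanol and penicillin. Triplicate.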

Moraxella catarrhalis [7] = experiment: Antibacterial activity against beta-lactamase producing Moraxella catarrhalis isolate 2 after 48 hrs incubation by microdilution broth method; type: functional; conditions: isolate 2, 48 h; procedure, shortened: as §2
Moraxella catarrhalis [8] = experiment: Antibacterial activity against beta-lactamase producing Moraxella catarrhalis isolate 3 after 48 hrs incubation by microdilution broth method; type: functional; conditions: isolate 3, 48 h; procedure, shortened: as §2
Moraxella catarrhalis [9] = experiment: Antibacterial activity against beta-lactamase producing Moraxella catarrhalis isolate 4 after 48 hrs incubation by microdilution broth method; type: functional; conditions: isolate 4, 48 h; procedure, shortened: as §2
Moraxella catarrhalis [10] = experiment: Antibacterial activity against beta-lactamase producing Moraxella catarrhalis isolate 5 after 48 hrs incubation by microdilution broth method; type: functional; conditions: isolate 5, 48 h; procedure, shortened: as §2
Moraxella catarrhalis [11] = experiment: Antibacterial activity against beta-lactamase producing Moraxella catarrhalis isolate 6 after 48 hrs incubation by microdilution broth method; type: functional; conditions: isolate 6, 48 h; procedure, shortened: as §2
[12] = system: Mycobacterium tuberculosis; experiment: Antimycobacterial activity against wild type Mycobacterium tuberculosis H37Rv by Alamar blue assay; type: functional
Escherichia coli [13] = experiment: Antibacterial activity against non-beta-lactamase producing Escherichia coli ATCC 25922 at 10 ug/disc after overnight incubation by disc diffusion assay; type: functional, organism-based; procedure, shortened: as §1
Pseudomonas aeruginosa [14] = experiment: Antibacterial activity against non-beta-lactamase producing Pseudomonas aeruginosa ATCC 27853 at 10 ug/disc after overnight incubation by disc diffusion assay; type: functional, organism-based; procedure, shortened: as §1
Staphylococcus aureus [15] = experiment: Antibacterial activity against non-beta-lactamase producing Staphylococcus aureus ATCC 25923 at 10 ug/disc after overnight incubation by disc diffusion assay; type: functional, organism-based; procedure, shortened: as §1
Enterococcus faecalis [16] = experiment: Antibacterial activity against non-beta-lactamase producing Enterococcus faecalis ATCC 29212 at 10 ug/disc after overnight incubation by disc diffusion assay; type: functional, organism-based; procedure, shortened: as §1
Escherichia coli [17] = experiment: Antibacterial activity against non-beta-lactamase producing Escherichia coli ATCC 25922 after 48 hrs by microdilution broth method; type: functional, organism-based; procedure, shortened: as §2
Pseudomonas aeruginosa [18] = experiment: Antibacterial activity against non-beta-lactamase producing Pseudomonas aeruginosa ATCC 27853 after 48 hrs by microdilution broth method; type: functional, organism-based; procedure, shortened: as §2
Staphylococcus aureus [19] = experiment: Antibacterial activity against non-beta-lactamase producing Staphylococcus aureus ATCC 25923 after 48 hrs by microdilution broth method; type: functional, organism-based; procedure, shortened: as §2
Enterococcus faecalis [20] = experiment: Antibacterial activity against non-beta-lactamase producing Enterococcus faecalis ATCC 29212 after 48 hrs by microdilution broth method; type: functional, organism-based; procedure, shortened: as §2
Moraxella catarrhalis [21] = experiment: Antibacterial activity against beta-lactamase producing Moraxella catarrhalis isolate 1 at 10 ug/disc after overnight incubation by disc diffusion assay in presence of 1 mol equiv of glutathione; type: functional; conditions: for zone of inhibition at 10 µg/disc: read-out: IZ
Moraxella catarrhalis [22] = experiment: Antibacterial activity against beta-lactamase producing Moraxella catarrhalis isolate 2 at 10 ug/disc after overnight incubation by disc diffusion assay in presence of 1 mol equiv of glutathione; type: functional; conditions: for zone of inhibition at 10 µg/disc: read-out: IZ
Moraxella catarrhalis [23] = experiment: Antibacterial activity against beta-lactamase producing Moraxella catarrhalis isolate 3 at 10 ug/disc after overnight incubation by disc diffusion assay in presence of 1 mol equiv of glutathione; type: functional
Moraxella catarrhalis [24] = experiment: Antibacterial activity against beta-lactamase producing Moraxella catarrhalis isolate 4 at 10 ug/disc after overnight incubation by disc diffusion assay in presence of 1 mol equiv of glutathione; type: functional; conditions: read-out: IZ
Moraxella catarrhalis [25] = experiment: Antibacterial activity against beta-lactamase producing Moraxella catarrhalis isolate 5 at 10 ug/disc after overnight incubation by disc diffusion assay in presence of 1 mol equiv of glutathione; type: functional; conditions: for zone of inhibition at 10 µg/disc: read-out: IZ
Moraxella catarrhalis [26] = experiment: Antibacterial activity against beta-lactamase producing Moraxella catarrhalis isolate 6 at 10 ug/disc after overnight incubation by disc diffusion assay in presence of 1 mol equiv of glutathione; type: functional
Moraxella catarrhalis [27] = experiment: Antibacterial activity against beta-lactamase producing Moraxella catarrhalis isolate 6 at 10 ug/disc after overnight incubation by disc diffusion assay; type: functional; procedure, shortened: as §1
Moraxella catarrhalis [28] = experiment: Antibacterial activity against beta-lactamase producing Moraxella catarrhalis isolate 2 at 500 ug/ml after overnight incubation by disc diffusion assay; type: functional, organism-based
Moraxella catarrhalis [29] = experiment: Antibacterial activity against beta-lactamase producing Moraxella catarrhalis isolate 3 at 500 ug/ml after overnight incubation by disc diffusion assay; type: functional, organism-based
Moraxella catarrhalis [30] = experiment: Antibacterial activity against beta-lactamase producing Moraxella catarrhalis isolate 4 at 500 ug/ml after overnight incubation by disc diffusion assay; type: functional, organism-based
Moraxella catarrhalis [31] = experiment: Antibacterial activity against beta-lactamase producing Moraxella catarrhalis isolate 5 at 500 ug/ml after overnight incubation by disc diffusion assay; type: functional, organism-based
Moraxella catarrhalis [32] = experiment: Antibacterial activity against beta-lactamase producing Moraxella catarrhalis isolate 6 at 500 ug/ml after overnight incubation by disc diffusion assay; type: functional, organism-based
[33] = system: Mycobacterium tuberculosis; experiment: Antimycobacterial activity against wild type Mycobacterium tuberculosis H37Rv at 200 ug/ml by Alamar blue assay; type: functional, organism-based

Structure (SMILES) | inhibition zone (IZ) (Moraxella catarrhalis [1]) | inhibition zone (IZ) (Moraxella catarrhalis [2]) | inhibition zone (IZ) (Moraxella catarrhalis [3]) | MBC (Moraxella catarrhalis [6]) [µg/mL] | MBC (Moraxella catarrhalis [7]) [µg/mL] | MBC (Moraxella catarrhalis [8]) [µg/mL] | MBC (Moraxella catarrhalis [9]) [µg/mL] | MBC (Moraxella catarrhalis [10]) [µg/mL] | MBC (Moraxella catarrhalis [11]) [µg/mL] | MBC [12] [µg/mL] | Activity (Escherichia coli [13]) | Activity (Pseudomonas aeruginosa [14]) | Activity (Staphylococcus aureus [15]) | Activity (Enterococcus faecalis [16]) | Activity (Escherichia coli [17]) | Activity (Pseudomonas aeruginosa [18]) | Activity (Staphylococcus aureus [19]) | Activity (Enterococcus faecalis [20]) | zone of inhibition at 10 µg/disc (Moraxella catarrhalis [4]) [mm] | zone of inhibition at 10 µg/disc (Moraxella catarrhalis [24]) [mm] | other results
O=C1CC(Sc2cccs2)N1 (racemic) | inactive | inactive | inactive | > 500 | > 500 | 500 (≈ 2700 µM) | 500 (≈ 2700 µM) | 500 (≈ 2700 µM) | > 500 | 100 (≈ 540 µM) | inactive | inactive | inactive | inactive | inactive | inactive | inactive | inactive | – | – | inhibition zone (IZ) (Moraxella catarrhalis [4]): inactive; inhibition zone (IZ) (Moraxella catarrhalis [5]): inactive
O=C1CC(Sc2ccc(O)cc2)N1 (racemic) | – | – | – | > 500 | < 15.6 | < 15.6 | < 15.6 | < 15.6 | < 15.6 | > 200 | inactive | inactive | inactive | inactive | inactive | inactive | inactive | inactive | – | – | –
O=C1CC(Sc2ccc(S)cc2)N1 (racemic) | inactive | – | inactive | 250 (≈ 1180 µM) | 125 (≈ 592 µM) | 125 (≈ 592 µM) | 500 (≈ 2370 µM) | 125 (≈ 592 µM) | 125 (≈ 592 µM) | 25 (≈ 118 µM) | inactive | inactive | inactive | inactive | inactive | inactive | inactive | inactive | 7 | 7 | zone of inhibition at 10 µg/disc (Moraxella catarrhalis [2]): 8 mm; zone of inhibition at 10 µg/disc (Moraxella catarrhalis [5]): 8 mm; zone of inhibition at 10 µg/disc (Moraxella catarrhalis [21]): 7 mm; zone of inhibition at 10 µg/disc (Moraxella catarrhalis [22]): 7 mm; inhibition zone (IZ) (Moraxella catarrhalis [23]): inactive; zone of inhibition at 10 µg/disc (Moraxella catarrhalis [25]): 7 mm; inhibition zone (IZ) (Moraxella catarrhalis [26]): inactive; inhibition zone (IZ) (Moraxella catarrhalis [27]): inactive
O=C1CC(Sc2ccc(O)cc2)N1S(=O)(=O)O (racemic) | – | – | – | > 500 | < 15.6 | < 15.6 | < 15.6 | < 15.6 | < 15.6 | > 200 | inactive | inactive | inactive | inactive | inactive | inactive | inactive | inactive | 8 | 7 | zone of inhibition at 10 µg/disc (Moraxella catarrhalis [1]; read-out: IZ): 13 mm; zone of inhibition at 10 µg/disc (Moraxella catarrhalis [2]): 9 mm; zone of inhibition at 10 µg/disc (Moraxella catarrhalis [3]; read-out: IZ): 7 mm; zone of inhibition at 10 µg/disc (Moraxella catarrhalis [5]): 9 mm; zone of inhibition at 10 µg/disc (Moraxella catarrhalis [21]): 9 mm; zone of inhibition at 10 µg/disc (Moraxella catarrhalis [22]): 7 mm; zone of inhibition at 10 µg/disc (Moraxella catarrhalis [23]; read-out: IZ): 7 mm; zone of inhibition at 10 µg/disc (Moraxella catarrhalis [25]): 8 mm; zone of inhibition at 10 µg/disc (Moraxella catarrhalis [26]; read-out: IZ): 8 mm; zone of inhibition at 10 µg/disc (Moraxella catarrhalis [27]; read-out: IZ): 8 mm
Nc1ccc(SC2CC(=O)N2S(=O)(=O)O)cc1 (racemic) | inactive | inactive | inactive | – | – | – | – | – | – | – | inactive | inactive | inactive | inactive | inactive | inactive | inactive | inactive | 8 | 8 | inhibition zone (IZ) (Moraxella catarrhalis [5]): inactive; inhibition zone (IZ) (Moraxella catarrhalis [21]): inactive; inhibition zone (IZ) (Moraxella catarrhalis [22]): inactive; inhibition zone (IZ) (Moraxella catarrhalis [23]): inactive; inhibition zone (IZ) (Moraxella catarrhalis [25]): inactive; inhibition zone (IZ) (Moraxella catarrhalis [26]): inactive; antibacterial activity (active/not active) (Moraxella catarrhalis [28]): Active; antibacterial activity (active/not active) (Moraxella catarrhalis [29]): Active; antibacterial activity (active/not active) (Moraxella catarrhalis [30]): Active; antibacterial activity (active/not active) (Moraxella catarrhalis [31]): Active; antibacterial activity (active/not active) (Moraxella catarrhalis [32]): Active; antimycobacterial activity (active/not active) [33]: Active; inhibition zone (IZ) (Moraxella catarrhalis [27]): inactive
